Tests used:
Rattus norvegicus [1] = assay: Antihyperglycemic activity in sucrose charged streptozotocin-induced beta cell damaged diabetic Sprague-Dawley rat at 100 mg/kg; format: functional
How it was run: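 Overnight-fasted male rats got streptozotocin at 60 mg/kg i.p., freshly dissolved in 100 mM citrate buffer pH 4.5. Those with glucose 150–250 mg/dl at 48 h were grouped. Each rat was given sucrose at 2.5 g/kg after test-sample treatment. Glucose was measured at 30, 60, 90, 120, 180, 240 and 300 min and 24 h after dosing, with food withheld.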

Rattus norvegicus [2] = assay: Antihyperglycemic activity in sucrose-loaded Sprague-Dawley rat at 100 mg/kg; format: functional
How it was run: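 Male rats (169 ± 20 g) fasted 16 h; those with glucose 60–80 mg/dl, in groups of five to six, received compound orally as a 1.0% gum acacia suspension at 100 mg/kg, and controls got vehicle alone. Sucrose (10.0 g/kg, oral) followed 30 min later. Glucose was read at 30, 60, 90 and 120 min, and % fall was taken from AUC versus control (active if p < 0.05).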

Glucagon receptor = Glucagon receptor (Homo sapiens, UniProt P47871); assay: Inhibition of [125I]glucagon binding to glucagon receptor
Chain of Glucagon receptor (P47871 whole entry): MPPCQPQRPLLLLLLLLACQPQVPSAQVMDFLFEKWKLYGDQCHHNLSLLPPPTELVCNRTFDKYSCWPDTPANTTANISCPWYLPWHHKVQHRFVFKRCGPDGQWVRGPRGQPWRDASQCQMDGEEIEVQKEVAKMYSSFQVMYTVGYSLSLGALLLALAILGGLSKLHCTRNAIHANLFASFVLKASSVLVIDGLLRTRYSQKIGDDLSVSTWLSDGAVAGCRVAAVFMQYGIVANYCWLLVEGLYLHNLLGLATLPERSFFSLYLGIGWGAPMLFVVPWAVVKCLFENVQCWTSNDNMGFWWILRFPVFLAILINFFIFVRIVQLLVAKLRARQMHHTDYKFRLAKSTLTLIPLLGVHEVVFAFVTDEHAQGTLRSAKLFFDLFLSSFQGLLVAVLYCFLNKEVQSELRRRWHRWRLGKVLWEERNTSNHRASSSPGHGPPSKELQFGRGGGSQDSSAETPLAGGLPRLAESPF

Structure (SMILES) | Activity (Rattus norvegicus [1]) [%] | Activity (Rattus norvegicus [2]) [%] | IC50 (Glucagon receptor) [µM]
O=C(c1ccc(OCCN2CCCCC2)cc1)c1cccc2ccccc12 | 11.3 | 15.4 | 
O=C(c1ccc(OCCNCc2ccccc2)cc1)c1cccc2ccccc12 | 5.6 | 14.9 | 
O=C(c1ccc(OCCNC2CCCCC2)cc1)c1cccc2ccccc12 |  | 7.16 | 
O=C(c1ccc(OCCN2CCCC2)cc1)c1cccc2ccccc12 | 17 | 17.2 | 55
O=C(c1ccc(OCCCNC2CCCCC2)cc1)c1cccc2ccccc12 |  | 11.16 | 
O=C(c1ccc(OCCCl)cc1)c1cccc2ccccc12 |  | 24 | 
O=C(c1ccc(OCCCCl)cc1)c1cccc2ccccc12 | 8.5 | 22 | 
COc1ccc(NCCCOc2ccc(C(=O)c3cccc4ccccc34)cc2)cc1 | 12.6 | 16.17 | 35
O=C(c1ccc(OCCCN2CCCCC2)cc1)c1cccc2ccccc12 | 6.8 | 7.16 | 
O=C(c1ccc(OCCCN2CCCC2)cc1)c1cccc2ccccc12 | 27 | 28.8 | 17
CCN(CC)CCOc1ccc(C(=O)c2cccc3ccccc23)cc1 |  | 7.21 | 
COc1ccc(NCCOc2ccc(C(=O)c3cccc4ccccc34)cc2)cc1 | 9.2 | 9.71 | 
O=C(c1ccc(OCCCNCc2ccccc2)cc1)c1cccc2ccccc12 | 7.5 | 8.06 | 
Cc1ccc(S(=O)(=O)NC(=O)NN2CC3CCCC3C2)cc1 (stereo not given) [GLICLAZIDE] | 27.7 | 40.4 | 
COc1ccc(Cl)cc1C(=O)NCCc1ccc(S(=O)(=O)NC(=O)NC2CCCCC2)cc1 [GLYBURIDE] | 29 | 33.7 | 
CN(C)C(=N)NC(=N)N [METFORMIN] |  | 12.9 | 

Source: ChEMBL document CHEMBL1147707, “Novel substituted naphthalen-1-yl-methanone derivatives as anti-hyperglycemic agents” (Bioorg Med Chem Lett, 2006)
